Source: PubChem BioAssay (several laboratories)
Only some compounds are listed: those with a hit (about 0.6% of all), similar ones and a draw of the others.
Rtt109 HAT inh: inhibitors of C. albicans Rtt109/Vps75 HAT, primary screen, biochemical, ThioGlo CoA-SH fluorescence, plate reader; purified Rtt109/Vps75, 4 h; inhibition, % at 34.9 µM; 330,000 compounds, 0.16% hits; AID 540336, 2011;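 active = inhibition of at least 50% in every replicate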
Target sequence (Q5AAJ8 whole entry, looked up): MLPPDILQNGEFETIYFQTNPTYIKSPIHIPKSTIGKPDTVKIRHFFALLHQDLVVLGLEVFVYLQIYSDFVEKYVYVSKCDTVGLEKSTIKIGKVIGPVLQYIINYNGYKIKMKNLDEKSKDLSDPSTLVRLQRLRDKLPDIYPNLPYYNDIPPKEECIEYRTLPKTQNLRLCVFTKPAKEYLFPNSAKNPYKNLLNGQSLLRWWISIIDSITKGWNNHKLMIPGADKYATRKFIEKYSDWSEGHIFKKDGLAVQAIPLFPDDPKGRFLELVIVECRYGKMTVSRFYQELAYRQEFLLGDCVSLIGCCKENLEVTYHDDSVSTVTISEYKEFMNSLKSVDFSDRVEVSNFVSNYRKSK
Keap1-Nrf2 PPI: Keap1-Nrf2 protein-protein interaction inhibitors, primary screen, biochemical, fluorescence polarization, single point | Kelch-like ECH-associated protein 1 (Homo sapiens), Q14145 | Keap1 Kelch-Nrf2 peptide fluorescence polarization, 1536-well | inhibition, % at 9.4 µM | 340,000 compounds, 0.15% hits | AID 504523, 2011; in the data active = inhibition above about 12%;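 note: human Keap1 Kelch domain with fluorescein labeled Nrf2 9mer peptide probe; higher means more block of Keap1 binding to Nrf2 peptide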
Tn7 DDE FP: inhibitors of Tn7 peptide binding to fibrin DD(E), primary screen, biochemical, fluorescence polarization, human fibrin, Tn7 probe. 370,000 compounds, 0.13% hits. FP displacement of FITC-Tn7 peptide from fibrin DD(E); 0% = median of compound wells per plate. inhibition, % at 8.3 µM. AID 720508, 2013. Fibrinogen beta chain (Homo sapiens), P02675;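 active = inhibition above the mean of compounds falling within the control limits plus 3 SD of them, cut at about 14% in these data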
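system = human fibrin DD(E) protein | quantity = DD(E) 2 µM final | medium = Tris/NaCl/CaCl2 buffer, pH 7.8 | also added = labelled Tn7 tracer, 0.1 µM | compound dosing = single point at 8.3 µM | timing = compound with protein 10 min, then 3 h after probe, room temperature | signal = FP measurement | benchmarks = Aha-Tn7 high control | repeats = one replicate per compound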
DDE Tn6 FP inh: inhibitors of Tn6 peptide binding to fibrin DD(E), primary screen, biochemical, fluorescence polarization, human fibrin, Tn6 probe; Fibrin DD(E) TRITC-Tn6 fluorescence polarization displacement; 370,000 compounds, 0.21% hits; inhibition, % at 8.3 µM; Fibrinogen beta chain (Homo sapiens), P02675; AID 720509, 2013;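 active = inhibition above a per-campaign cutoff: mean of compounds within control limits plus 3 SD, cut at about 15% in these data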
C-LANA FP: inhibitors of KSHV C-LANA binding to DNA, primary screen, biochemical, fluorescence polarization, FAM-LBS DNA, MBP-C-LANA, single point; Kaposi's sarcoma herpesvirus LANA C-terminal domain (residues 932-1162) DNA binding; inhibition, % at 9 µM; 340,000 compounds, 0.078% hits; AID 504423, 2011;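 active = highest replicate inhibition at or above 60% at 9 µM, even if other replicates fall short; inactive = all replicates below 60% inhibition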
Keap1 TSA: Keap1 Kelch domain binders by thermal stabilisation, dose response, biophysical, thermal shift, RT-PCR instrument, cherry-pick | shares compounds with Keap1-Nrf2 PPI | delta Tm; hits give high values | max delta Tm, degrees C | 400 compounds, 8% hits; in the data active = max delta Tm above about 0.48 degrees C
Sypro dye melt: Sypro Orange dye melt without protein, dose response, artefact control for Keap1-Nrf2 interaction inhibitor project, biochemical, thermal shift counterscreen, cherry-pick. shares compounds with Keap1-Nrf2 PPI. Sypro Orange dye-only thermal melt, no protein, delta Tm; top dose 26 µM. delta Tm, degrees C (concentration not given with the values). 140 tested, under 10 active;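 active = at highest dose tested, delta Tm positive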
Hits are given with their value.

O=C(CSc1nnc(-c2ccccc2F)n1Cc1ccco1)Nc1ccccc1-c1ccccc1 was read as Tn7 DDE FP inactive and DDE Tn6 FP inh inactive.
Screening O=C(NC1CCCCC1)Oc1cc2oc(=O)sc2cc1Br returned Rtt109 HAT inh 59, Keap1-Nrf2 PPI inactive, Tn7 DDE FP inactive, DDE Tn6 FP inh inactive and C-LANA FP inactive.
Cn1nc(-c2ccccc2)c2nc3ccccc3nc21 was read as Rtt109 HAT inh inactive, Keap1-Nrf2 PPI 54, Tn7 DDE FP inactive, DDE Tn6 FP inh inactive, C-LANA FP inactive, Keap1 TSA inactive and Sypro dye melt inactive.
CCOc1ccc(-n2c(SCc3cccc4ccccc34)nnc2-c2ccc(C)cc2)cc1 was read as Tn7 DDE FP inactive and DDE Tn6 FP inh inactive.
For CC(=O)Nc1cccc(NC(=O)Cc2cccs2)c1 the results were Rtt109 HAT inh inactive, Keap1-Nrf2 PPI inactive, Tn7 DDE FP inactive, DDE Tn6 FP inh inactive and C-LANA FP inactive.
`CCCCn1c(N)c(N(CCOC)C(=O)c2ccc(Cl)c(S(=O)(=O)N3CCCCC3)c2)c(=O)[nH]c1=O` gave Rtt109 HAT inh inactive, Keap1-Nrf2 PPI inactive, Tn7 DDE FP inactive, DDE Tn6 FP inh inactive and C-LANA FP inactive.
`Cc1cccc(N2CCN(C(=O)Cn3sc4nc(C)cc(C)c4c3=O)CC2C)c1` (stereo unspecified) gave Rtt109 HAT inh 159, Keap1-Nrf2 PPI inactive and C-LANA FP inactive.
`CCCS(=O)(=O)n1nc(-c2ccc(OC)cc2)cc1N` gave Rtt109 HAT inh inactive, Keap1-Nrf2 PPI inactive, Tn7 DDE FP inactive, DDE Tn6 FP inh inactive and C-LANA FP inactive.
CCOc1ccc(CCN2C(=S)N([C@@H](Cc3ccc(O)cc3)CN3CCC[C@@H]3CN3C(=S)NC[C@@H]3CC(C)C)C[C@@H]2Cc2ccccc2)cc1 was read as Tn7 DDE FP inactive and DDE Tn6 FP inh inactive.
Screening O=C1COc2ccc(C(=O)NCc3ccco3)cc2N1 returned Rtt109 HAT inh 67, Keap1-Nrf2 PPI inactive, Tn7 DDE FP inactive, DDE Tn6 FP inh inactive and C-LANA FP inactive.
For O=C(Nc1ccc(-c2cnco2)cc1)c1ccc(F)cc1F the results were Rtt109 HAT inh inactive, Keap1-Nrf2 PPI inactive, Tn7 DDE FP inactive, DDE Tn6 FP inh inactive and C-LANA FP inactive.
For COP(=O)(O)C[C@@H]1CCc2cc(C)cc([C@H](CC(C)C)NC(=O)OCc3ccccc3)c2O1 the results were Tn7 DDE FP inactive and DDE Tn6 FP inh inactive.
Screening c1csc(-c2nnc(SCc3cccc4ccccc34)o2)c1 returned Tn7 DDE FP inactive and DDE Tn6 FP inh inactive.
`Cn1c(=O)c(=O)n(C)c2cc(S(=O)(=O)N3CCN(c4ccccc4Cl)CC3)ccc21` gave Tn7 DDE FP inactive and DDE Tn6 FP inh inactive.
For Oc1cc(Nc2ccccc2)cc2cccnc12 the results were Rtt109 HAT inh inactive, Keap1-Nrf2 PPI inactive, Tn7 DDE FP inactive, DDE Tn6 FP inh inactive and C-LANA FP inactive.
Screening CCc1cc(C(=O)c2ccc(OC)cc2)c(N)s1 returned Rtt109 HAT inh inactive, Keap1-Nrf2 PPI 26, Tn7 DDE FP inactive, DDE Tn6 FP inh inactive, C-LANA FP inactive and Keap1 TSA inactive.
CCOc1ccccc1C=C1SC(=S)NC1=O was read as Rtt109 HAT inh inactive, Keap1-Nrf2 PPI 37, Tn7 DDE FP inactive, DDE Tn6 FP inh inactive, C-LANA FP inactive and Keap1 TSA inactive.
`c1ccc(-c2nnc3n2N=C(c2ccc4ccccc4c2)CS3)nc1` gave Tn7 DDE FP inactive and DDE Tn6 FP inh inactive.
For Cc1cc(C)c(C)c(S(=O)(=O)Nc2cccc(S(=O)(=O)Nc3ccccc3C(=O)O)c2)c1C the results were Rtt109 HAT inh inactive, Keap1-Nrf2 PPI 13.9, Tn7 DDE FP inactive, DDE Tn6 FP inh inactive, C-LANA FP inactive and Keap1 TSA 0.58.
`O=C(NC1CCCCN(Cc2cccc(C(F)(F)F)c2)C1=O)C1C2CC3CC(C2)CC1C3` (stereo unspecified) gave Tn7 DDE FP inactive and DDE Tn6 FP inh inactive.
CN1C(=O)c2cccc3c(S(N)(=O)=O)ccc1c23 was read as Rtt109 HAT inh inactive, Keap1-Nrf2 PPI 29.0, Tn7 DDE FP inactive, DDE Tn6 FP inh inactive, C-LANA FP inactive and Keap1 TSA inactive.
`Cc1ccc(S(=O)(=O)NCC(=O)OCC(=O)Nc2ccc3c(c2)OCCO3)cc1` gave Rtt109 HAT inh inactive, Keap1-Nrf2 PPI 32, Tn7 DDE FP inactive, DDE Tn6 FP inh inactive, C-LANA FP inactive, Keap1 TSA inactive and Sypro dye melt inactive.
CC(C)(C)c1cc(C(=O)N/N=C/c2ccccc2O)n(-c2ccccc2)n1 was read as Rtt109 HAT inh inactive, Keap1-Nrf2 PPI inactive, Tn7 DDE FP inactive, DDE Tn6 FP inh inactive and C-LANA FP inactive.
For O=C1CCn2c1c(O)c1ccccc1c2=O the results were Rtt109 HAT inh inactive, Keap1-Nrf2 PPI 19.2, Tn7 DDE FP inactive, DDE Tn6 FP inh inactive, C-LANA FP inactive, Keap1 TSA inactive and Sypro dye melt inactive.
For Cc1cc(NS(=O)(=O)c2ccc(NC(=O)Cc3ccc(Cl)c(Cl)c3)cc2)on1 the results were Tn7 DDE FP inactive and DDE Tn6 FP inh inactive.
`C=C1c2cccc(O)c2C(O)=C2C(=O)[C@]3(O)C(O)=C(C(N)=O)C(=O)[C@@H](N(C)C)[C@@H]3[C@@H](O)[C@H]12` gave Rtt109 HAT inh inactive, Keap1-Nrf2 PPI inactive, Tn7 DDE FP inactive, DDE Tn6 FP inh inactive and C-LANA FP 75.3.
`Cn1c(SCC(=O)c2cc(Cl)c(Cl)s2)nnc1-c1ccco1` gave Rtt109 HAT inh inactive, Keap1-Nrf2 PPI 32, Tn7 DDE FP inactive, DDE Tn6 FP inh inactive, C-LANA FP inactive and Keap1 TSA inactive.
Oc1cc(NCCN2CCOCC2)cc2cccnc12 was read as Rtt109 HAT inh inactive, Keap1-Nrf2 PPI 17.9, Tn7 DDE FP inactive, DDE Tn6 FP inh inactive, C-LANA FP inactive and Keap1 TSA inactive.
`COC(=O)c1ccncc1N` gave Rtt109 HAT inh inactive, Keap1-Nrf2 PPI inactive, Tn7 DDE FP inactive, DDE Tn6 FP inh inactive and C-LANA FP inactive.
